# Reference: ChEMBL document CHEMBL1122401, “Synthesis and pharmacological activity of 6-[(E)-2-(2,6,6-trimethyl-1-cyclohexen-1-yl)ethen-1-yl]- and 6-(1,2,3,4-tetrahydro-1,1,4,4-tetramethyl-6-naphthyl)-2-naphthalenecarboxylic acids” (1983)
# Legend:
# [1] = Relative activity as reciprocal of the ratio of ED50 (retinoid) / ED50 (retinoic acid) when control was 3 x 10e-11; assay type: functional
# [2] = system: Cricetinae gen. sp.; test: Reversal of keratinization process in hamster tracheal organ culture at concentration of 10e-10 M expressed as percent of active cultures out of 22 cultures; assay type: functional, Trachea
# [3] = Relative activity as reciprocal of the ratio of ED50 (retinoid) / ED50 (retinoic acid) when control was 7 x 10e-12; assay type: functional
# [4] = system: Cricetinae gen. sp.; test: Reversal of keratinization process in hamster tracheal organ culture at concentration of 10e-12 M expressed as percent of active cultures out of 15 cultures; assay type: functional, Trachea
# [5] = system: Cricetinae gen. sp.; test: Reversal of keratinization process in hamster tracheal organ culture at concentration of 10e-9 M expressed as percent of active cultures out of 7 cultures; assay type: functional, Trachea
# [6] = system: Cricetinae gen. sp.; test: Reversal of keratinization process in hamster tracheal organ culture at concentration of 10e-11 M expressed as percent of active cultures out of 22 cultures; assay type: functional, Trachea
# [7] = molecular target: T1, Ornithine decarboxylase (Mus musculus) (UniProt P00860); test: Percent inhibition of induction of ODC(ornithine decarboxylase) by TPA in mouse skin at a dose of 17.0 nmol
# T1 sequence (whole entry): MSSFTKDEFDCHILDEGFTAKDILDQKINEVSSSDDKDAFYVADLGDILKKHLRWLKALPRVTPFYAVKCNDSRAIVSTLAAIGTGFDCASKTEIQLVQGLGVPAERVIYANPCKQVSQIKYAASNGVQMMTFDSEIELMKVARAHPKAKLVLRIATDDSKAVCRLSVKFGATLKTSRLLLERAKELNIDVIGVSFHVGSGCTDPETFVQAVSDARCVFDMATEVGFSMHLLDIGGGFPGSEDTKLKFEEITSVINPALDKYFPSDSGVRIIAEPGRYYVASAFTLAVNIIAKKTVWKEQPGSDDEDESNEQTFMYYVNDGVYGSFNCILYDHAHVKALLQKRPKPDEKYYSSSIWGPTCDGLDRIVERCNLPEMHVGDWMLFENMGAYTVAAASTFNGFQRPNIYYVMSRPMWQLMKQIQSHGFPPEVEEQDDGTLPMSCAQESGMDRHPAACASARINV
# Outline: (§1)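 ODC induction by the tumour-promoting phorbol ester TPA, measured in mouse dorsal epidermis. Retinoid was tested at 1.7 or 17 nmol dose levels. Activity is expressed as a percentage of that of retinoic acid at the same dose.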
# [8] = molecular target: T1, Ornithine decarboxylase (Mus musculus); test: Percent inhibition of induction of ODC(ornithine decarboxylase) by TPA in mouse skin at a dose of 1.7 nmol; outline: as §1
# [9] = Relative activity as reciprocal of the ratio of ED50 (retinoid) / ED50 (retinoic acid) when control was 6 x 10e-12; assay type: functional
# [10] = system: Cricetinae gen. sp.; test: Reversal of keratinization process in hamster tracheal organ culture at concentration of 10e-10 M expressed as percent of active cultures out of 13 cultures; assay type: functional, Trachea
# [11] = system: Cricetinae gen. sp.; test: Reversal of keratinization process in hamster tracheal organ culture at concentration of 10e-11 M expressed as percent of active cultures out of 5 cultures; assay type: functional, Trachea
# [12] = system: Cricetinae gen. sp.; test: Reversal of keratinization process in hamster tracheal organ culture at concentration of 10e-9 M expressed as percent of active cultures out of 12 cultures; assay type: functional, Trachea
# [13] = system: Cricetinae gen. sp.; test: Reversal of keratinization process in hamster tracheal organ culture at concentration of 10e-8 M expressed as percent of active cultures out of 7 cultures; assay type: functional, Trachea
SMILES,Ratio [1],Active culture [2] [%],Ratio [3],Active culture [4] [%],Active culture [5] [%],Active culture [6] [%],inhibition [7] [%],inhibition [8] [%],Ratio [9],Active culture [10] [%],Active culture [11] [%],Active culture [12] [%],Active culture [13] [%]
CC1=C(/C=C/C(C)=C/c2ccc(C(=O)O)cc2)C(C)(C)CCC1,1,–,–,–,–,–,–,–,–,–,–,–,–
CC1(C)CCC(C)(C)c2cc(-c3ccc4cc(C(=O)O)ccc4c3)ccc21,–,95,> 10,27,100,77,80,56,–,–,–,–,–
CC1=C(/C=C/c2ccc3cc(C(=O)O)ccc3c2)C(C)(C)CCC1,–,–,–,–,–,–,48,30,0.4,46,20,92,100
